Measured values: ChEMBL document CHEMBL2311473, “Characterization of antimicrobial, cytotoxic, and antiendotoxin properties of short peptides with different hydrophobic amino acids at "a" and "d" positions of a heptad repeat sequence” (J Med Chem, 2013)
In brackets after ≈: the same amount, converted by molar mass. Activity calls are given as the source filed them. No cut-off for these calls is given here.

Legend:
Lipopolysaccharide (LPS) [1] = assay: Binding affinity to LPS assessed as inhibition of LPS-induced LAL enzyme activation at 18 uM after 30 mins by spectrophotometric analysis
Method in brief: (§1)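 Chromogenic limulus amoebocyte lysate endotoxin kit. Peptide binding to LPS estimated from inhibition of LPS-induced LAL enzyme activation, i.e. reduced substrate colour, and reported as percentage LPS binding.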

Lipopolysaccharide (LPS) [2] = assay: Binding affinity to LPS assessed as inhibition of LPS-induced LAL enzyme activation at 9 uM after 30 mins by spectrophotometric analysis; method in brief: as §1
Lipopolysaccharide (LPS) [3] = assay: Binding affinity to LPS assessed as inhibition of LPS-induced LAL enzyme activation at 4.5 uM after 30 mins by spectrophotometric analysis; method in brief: as §1
Lipopolysaccharide (LPS) [4] = assay: Binding affinity to FITC-tagged LPS assessed as induction of disintegration up to 40 uM by […]; conditions: in the assay text read “fluorescence dequenching” for “circular dichroism”
Method in brief: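 FITC-LPS (0.5 μg/mL) titrated with increasing peptide concentrations. Disaggregation read as dequenching, i.e. rise in FITC fluorescence, monitored after each addition until emission reached equilibrium.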

Lipopolysaccharide (LPS) [5] = assay: Binding affinity to LPS assessed as increase in helical structure at 36 uM by circular dichroism analysis
Method in brief: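 CD spectra of peptides (36 μM) recorded alone and with LPS at 3.8 and 6.25 μM.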

RAW264.7 [6] = assay: Antiinflammatory activity in mouse RAW264.7 cells assessed as inhibition of LPS-induced IL6 secretion at 1.5 to 4.5 uM after 12 hrs by ELISA; format: functional, cell-based
Method in brief: (§2)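 RAW 264.7 cells treated with LPS alone or LPS plus peptide. TNF-α and IL-6 measured by ELISA in culture supernatant and expressed as percentage inhibition of LPS-induced secretion. Mean of three independent experiments, SD shown.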

RAW264.7 [7] = assay: Antiinflammatory activity in mouse RAW264.7 cells assessed as downregulation of LPS-induced iNOS2 expression at 4.5 uM after 24 hrs by Western blotting analysis; format: functional, cell-based
Method in brief: (§3)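 RAW 264.7 cells (~2 × 10^5) stimulated with LPS 1 μg/mL plus peptide 4.5 μM for 24 h. Cells washed in ice-cold PBS and lysed in Laemmli buffer. SDS-PAGE (8% gel iNOS-2, 12% TNF-α), nitrocellulose transfer, alkaline phosphatase secondary with NBT/BCIP. Band densities normalized to β-actin. LPS-only and untreated cells served as controls.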

RAW264.7 [8] = assay: Antiinflammatory activity in mouse RAW264.7 cells assessed as downregulation of LPS-induced TNFalpha expression at 4.5 uM after 24 hrs by Western blotting analysis; format: functional, cell-based; method in brief: as §3
RAW264.7 [9] = assay: Antiinflammatory activity in mouse RAW264.7 cells assessed as inhibition of LPS-induced NO production at 6 uM by Griess method; format: functional; design: scale not given: the % may be the effect or the level left
Method in brief: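 RAW 264.7 cells plated at 5 × 10^5/well and exposed to LPS (E. coli 0111:B4, 1 μg/mL) together with peptide at varying doses. Cells with and without LPS served as maximum and basal NO controls. Nitrite in the supernatant measured by Griess reagent at 548 nm against a sodium nitrite standard curve, and percent inhibition of NO calculated.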

[10] = Binding affinity to PE/PG lipid vesicles assessed as increase in helical structure at 36 uM by circular dichroism analysis; format: physicochemical
Method in brief: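 Peptides (~36 μM) with ~500 μM PC/Chol (8:1 w/w) or PE/PG (7:3 w/w) vesicles. CD spectra 250–190 nm at ~30 °C in 0.2 cm cuvette; 4–6 scans averaged at 20 nm/min, 0.5 nm interval.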

[11] = Binding affinity to PE/PG lipid vesicles assessed as decrease in decrease in acrylamide-induced tryptophan fluorescence quenching at 1 uM; format: physicochemical
Method in brief: (§4)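 Acrylamide quencher added in aliquots from 3.0 M stock to peptide with PC/Chol (8:1) or PE/PG (7:3) SUVs, peptide/lipid 1:100. Trp excited at 295 nm. Values corrected for dilution and vesicle-blank scatter, then fitted to Stern–Volmer F0/F = 1 + KSV[Q].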

[12] = Binding affinity to PC/Chol lipid vesicles assessed as decrease in acrylamide-induced tryptophan fluorescence quenching at 1 uM; format: physicochemical; method in brief: as §4
[13] = Binding affinity to PC/Chol lipid vesicles assessed as induction of large blue shift at 1 uM by fluorescence assay; format: physicochemical
[14] = Binding affinity to PE/PG lipid vesicles assessed as induction of large blue shift at 1 uM by fluorescence assay; format: physicochemical
[15] = Induction of dissipation of diffusion potential in PC/Chol lipid vesicles by fluorescence assay; format: physicochemical
Method in brief: (§5)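 SUVs of PC/Chol (8:1 w/w) or PE/PG (7:3 w/w) treated with peptide. Dissipation of diffusion potential taken as percentage fluorescence recovery ~5 min after peptide addition, with valinomycin used for reference levels. Plotted against peptide/lipid molar ratio.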

[16] = Induction of dissipation of diffusion potential in PE/PG lipid vesicles by fluorescence assay; format: physicochemical; method in brief: as §5
Staphylococcus aureus [17] = assay: Bactericidal activity against Staphylococcus aureus ATCC 9144 assessed as induction of membrane depolarization at up to 7 uM by DiSC3(5) staining-based fluorescence assay; format: functional, organism-based
Method in brief: (§6)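 Membrane potential dye diS-C3-5 preincubated 1 h with hRBC or S. aureus suspensions; I0 is steady-state fluorescence after this incubation. Peptide then added at varying concentrations. Depolarization expressed as percentage fluorescence recovery (Ft) versus peptide concentration.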

[18] = Cytotoxicity against human RBC assessed as induction of membrane depolarization at up to 16 uM by DiSC3(5) staining-based fluorescence assay; format: cell-based; conditions: erythrocyte; method in brief: as §6
Escherichia coli [19] = assay: Bactericidal activity against Escherichia coli ATCC 10536 assessed as induction of membrane damage at 5 uM after 30 mins by propidium iodide staining-based flow cytometric analysis; format: functional, organism-based
Method in brief: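 Mid-log E. coli incubated with peptide (~5.0 μM) 30 min at 37 °C with shaking. Cells washed twice in PBS, stained with propidium iodide 30 min at 4 °C, washed and resuspended. 10000 events per sample by flow cytometry, compared with peptide-free control.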

[20] = Cytotoxicity against human RBC assessed as induction of membrane damage at 25 uM after 5 mins by annexin V-FITC staining-based FACS flow cytometric analysis; format: cell-based; conditions: erythrocyte
Method in brief: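 hRBCs (~3.0 × 10^7 cells/mL) treated with peptide (~25.0 μM) for 5 min at room temperature. Stained with FITC-annexin V and analysed by flow cytometry, 10000 events, compared with untreated control.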

Escherichia coli [21] = assay: Drug uptake in Escherichia coli ATCC 10536 assessed as membrane localization at 3 uM after 30 mins by confocal microscopic analysis; format: ADME, organism-based; conditions: in vivo, 0.5 h
Method in brief: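 E. coli (~10^6 CFU/mL) in LB incubated with fluorescent-labeled peptide (~3.0 μM) for half an hour. Cells centrifuged, washed and imaged by confocal microscopy (DIC and fluorescence).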

Aspergillus fumigatus = assay: Antifungal activity against Aspergillus fumigatus after 72 hrs by NCCLS microbroth dilution method; format: functional
Method in brief: (§7)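 Microbroth dilution in MOPS-buffered RPMI 1640 following NCCLS guidelines. Inoculum 1−5 × 10^3 cells/mL, peptide range 50−0.36 (mass/mL). Plates held in a moist chamber at 35 °C and A492 read after 48 h (Candida spp.), 72 h (A. fumigatus, S. schenckii, C. neoformans) or 96 h (T. mentagrophytes). MIC taken as 90% growth inhibition versus growth control.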

[22] = system: Trichophyton mentagrophytes; assay: Antifungal activity against Trichophyton mentagrophytes after 96 hrs by NCCLS microbroth dilution method; format: functional; method in brief: as §7
Sporothrix schenckii = assay: Antifungal activity against Sporothrix schenckii after 72 hrs by NCCLS microbroth dilution method; format: functional; method in brief: as §7
Candida parapsilosis = assay: Antifungal activity against Candida parapsilosis ATCC 22019 after 48 hrs by NCCLS microbroth dilution method; format: functional; conditions: Lodderomyces parapsilosis, ATCC 22019, 48 h; method in brief: as §7
Cryptococcus neoformans = assay: Antifungal activity against Cryptococcus neoformans after 72 hrs by NCCLS microbroth dilution method; format: functional; method in brief: as §7
Candida albicans = assay: Antifungal activity against Candida albicans after 48 hrs by NCCLS microbroth dilution method; format: functional; method in brief: as §7
Klebsiella pneumoniae = assay: Antibacterial activity against Klebsiella pneumoniae ATCC 27736 after 18 hrs by broth dilution method; format: functional; conditions: ATCC 27736, 18 h
Method in brief: (§8)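 Bacteria grown aerobically at 37 °C in Mueller-Hinton broth to mid-log phase (OD600), diluted to ~10^6 cfu/mL, then mixed 1:1 with 2-fold serial peptide dilutions in water. Incubation ~18 h at 37 °C before MIC read-out (μM).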

Pseudomonas aeruginosa = assay: Antibacterial activity against Pseudomonas aeruginosa ATCC BAA-427 after 18 hrs by broth dilution method; format: functional; conditions: ATCC BAA-427, 18 h; method in brief: as §8
Staphylococcus aureus [23] = assay: Antibacterial activity against methicillin-resistant Staphylococcus aureus after 18 hrs by broth dilution method; format: functional; method in brief: as §8
Escherichia coli [24] = assay: Antibacterial activity against Escherichia coli ATCC 10536 after 18 hrs by broth dilution method; format: functional; conditions: ATCC 10536, 18 h; method in brief: as §8
Bacillus subtilis = assay: Antibacterial activity against Bacillus subtilis ATCC 6633 after 18 hrs by broth dilution method; format: functional; conditions: ATCC 6633, 18 h; method in brief: as §8
[25] = system: Staphylococcus epidermidis; assay: Antibacterial activity against Staphylococcus epidermidis NRRL B-4268 after 18 hrs by broth dilution method; format: functional; conditions: NRRL B-4268, 18 h; method in brief: as §8
Staphylococcus aureus [26] = assay: Antibacterial activity against Staphylococcus aureus ATCC 9144 after 18 hrs by broth dilution method; format: functional; conditions: ATCC 9144, 18 h; method in brief: as §8
NIH3T3 = assay: Cytotoxicity against mouse 3T3 cells assessed as cell viability up to 25 uM by MTT assay; format: cell-based
Method in brief: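 Murine 3T3 fibroblasts, grown in DMEM/IMDM with 10% FCS at 37 °C, 5% CO2, seeded at 10000 cells/well. Viability after peptide exposure measured by MTT (mitochondrial dehydrogenase) across a dose range.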

[27] = Cytotoxicity against human RBC assessed as hemolysis at 60 uM; format: cell-based, Erythrocyte; conditions: red blood cells (RBC), read-out: Activity
Method in brief: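 hRBCs in PBS exposed to peptide. Hemoglobin release read as supernatant absorbance at 540 nm. Hemolysis % = (Asample − Ablank)/(Atriton − Ablank) × 100, with PBS blank and 0.2% Triton X-100 (final) as 100% reference.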

RAW264.7 [28] = assay: Antiinflammatory activity in mouse RAW264.7 cells assessed as inhibition of LPS-induced TNFalpha secretion at 1.5 to 4.5 uM after 12 hrs by ELISA; format: functional, cell-based; method in brief: as §2
[29] = Drug uptake in human RBC assessed as membrane localization at 9 uM after 10 to 30 mins by confocal microscopic analysis; format: ADME; conditions: erythrocyte
Method in brief: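 Fresh hRBCs (3% in PBS) incubated with NBD-labeled peptide (~9.0 μM) for 10–30 min at 37 °C. Washed, fixed in 2% paraformaldehyde 10 min, and imaged by confocal microscopy at constant photomultiplier setting.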

CC(C)[C@H](N)C(=O)O [VALINE]
inhibition (Lipopolysaccharide (LPS) [1]): 29% | inhibition (Lipopolysaccharide (LPS) [2]): 22% | inhibition (Lipopolysaccharide (LPS) [3]): 8% | Activity (Lipopolysaccharide (LPS) [4]): Active | Activity (Lipopolysaccharide (LPS) [5]): Active | inhibition (RAW264.7 [6]): Active | Activity (RAW264.7 [7]): Active | Activity (RAW264.7 [8]): Active | Activity (RAW264.7 [9]): 50% | Activity [10]: Active | Activity [11]: Active | Activity [12]: Not Active | Activity [13]: Not Active | Activity [14]: Active | Activity [15]: Active | Activity [16]: Active | Activity (Staphylococcus aureus [17]): Active | Activity [18]: Non-toxic | Activity (Escherichia coli [19]): Active | Activity [20]: Non-toxic | Drug uptake (Escherichia coli [21]): Active | MIC (Aspergillus fumigatus): 8.4 µM (≈ 0.984 µg/mL) | MIC [22]: 6 µM (≈ 0.703 µg/mL) | MIC (Sporothrix schenckii): 6 µM (≈ 0.703 µg/mL) | MIC (Candida parapsilosis): 1.5 µM (≈ 0.176 µg/mL) | MIC (Cryptococcus neoformans): 8.4 µM (≈ 0.984 µg/mL) | MIC (Candida albicans): 9.6 µM (≈ 1.12 µg/mL) | MIC (Klebsiella pneumoniae): 3.2 µM (≈ 0.375 µg/mL) | MIC (Pseudomonas aeruginosa): 3.2 µM (≈ 0.375 µg/mL) | MIC (Staphylococcus aureus [23]): 12.5 µM (≈ 1.46 µg/mL) | MIC (Escherichia coli [24]): 3 µM (≈ 0.351 µg/mL) | MIC (Bacillus subtilis): 6.8 µM (≈ 0.797 µg/mL) | MIC [25]: 6 µM (≈ 0.703 µg/mL) | MIC (Staphylococcus aureus [26]): 5.1 µM (≈ 0.597 µg/mL) | Activity (NIH3T3): Toxic | hemolysis at 60 µM [27]: 10% | inhibition (RAW264.7 [28]): Active | Drug uptake [29]: Active
